Where a name gives a salt, the structure may show the parent alone. Activity calls are given as the source filed them. The rule behind the calls is not given here.
How the values were obtained:
[1] = test system: Mycolicibacterium smegmatis; assay: Antibacterial activity against Mycobacterium smegmatis NBRC 3207 at 5 ug/disc incubated at 37 degC for 2 days by paper disc method; type: functional; settings: for zone of inhibition at 5 µg/disc: NBRC 3207, 48 h, read-out: IZ
In short: (§1)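 M. smegmatis NBRC 3207 kept as 20% glycerol stock at -80°C. Grown in Middlebrook 7H9 with 0.05% polysorbate 80, 0.5% glycerol and 10% OADC at 37°C for 2 days, then adjusted to 1.0×10^8 CFU/mL and spread on the same medium with 1.5% agar. Sample in CH3OH dried onto 6 mm discs, plated at 37°C for 2 days, inhibition zone read (mm). Controls: streptomycin sulfate 5 µg/disc, CH3OH.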

[2] = test system: Mycolicibacterium smegmatis; assay: Antibacterial activity against Mycobacterium smegmatis NBRC 3207 at 10 ug/disc incubated at 37 degC for 2 days by paper disc method; type: functional; settings: NBRC 3207, 48 h, read-out: IZ; in short: as §1
[3] = molecular target: Dual specificity protein phosphatase 3 (Homo sapiens) (UniProt P51452); assay: Inhibition of VHR (unknown origin) at 17 uM pre-incubated for 10 mins before pNPP substrate addition and measured after 30 mins
In short: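 Enzyme at 1.0 µg/mL stock, in 50 mM citrate buffer pH 6.0 with 0.1 M NaCl, 1 mM DTT and 1 mM EDTA. Sample in methanol preincubated 10 min at 37°C. pNPP (4.0 mM stock) then added, 30 min at 37°C, stopped with NaOH. Absorbance read at 405 nm. % inhibition from blank- and no-sample-control-corrected readings. Three duplicate experiments. Oleanolic acid positive control.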

[4] = test system: Mycolicibacterium smegmatis; assay: Antibacterial activity against Mycobacterium smegmatis NBRC 3207 at 1 ug/disc incubated at 37 degC for 2 days by paper disc method; type: functional; in short: as §1
[5] = test system: Mycolicibacterium smegmatis; assay: Antibacterial activity against Mycobacterium smegmatis NBRC 3207 incubated at 37 degC for 2 days by paper disc method; type: functional; in short: as §1
[6] = molecular target: Dual specificity protein phosphatase 3 (Homo sapiens) (UniProt P51452); assay: Inhibition of VHR (unknown origin) at 18 uM pre-incubated for 10 mins before pNPP substrate addition and measured after 30 mins
In short: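 VHR (1.0 µg/mL stock) in 50 mM citrate buffer pH 6.0 with 0.1 M NaCl, 1 mM DTT and 1 mM EDTA. Sample in CH3OH added, preincubated 10 min at 37°C. pNPP added (4.0 mM stock), 30 min at 37°C, stopped with NaOH, A405 read. % inhibition computed against enzyme-free blank and sample-free control. Three duplicate experiments. Oleanolic acid as positive control.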

Dual specificity protein phosphatase 3 (Homo sapiens), sequence (P51452 whole entry, looked up): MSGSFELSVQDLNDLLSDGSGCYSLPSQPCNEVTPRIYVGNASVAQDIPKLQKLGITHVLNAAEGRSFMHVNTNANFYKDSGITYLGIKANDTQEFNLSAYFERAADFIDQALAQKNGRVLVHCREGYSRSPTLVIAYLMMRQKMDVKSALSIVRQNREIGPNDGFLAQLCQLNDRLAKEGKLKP

**Q.** How did the zone of inhibition at 5 µg/disc [1] turn out when c1cc2c[n+](c1)CCCCCCCCCCCCCCCc1ccc[n+](c1)CCCCCCCCCCCCCC2 was run?
**A.** 9 mm

**Q.** And the zone of inhibition at 10 µg/disc [2]?
**A.** 13 mm

**Q.** And the inhibition [3]?
**A.** 28%

**Q.** What about the “inhibition zone (IZ)” value [4] of the same compound?
**A.** inactive

**Q.** What about the “growth inhibition (GI)” value [5] of the same compound?
**A.** Dose-dependent effect

**Q.** How did the zone of inhibition at 5 µg/disc [1] turn out when C1=C/CC[n+]2cccc(c2)CCCCCCCCCCCCCC[n+]2cccc(c2)CCCCCCCCCC/1 was run?
**A.** 7 mm

**Q.** What about the zone of inhibition at 10 µg/disc [2] of the same compound?
**A.** 10 mm

**Q.** What about the “inhibition zone (IZ)” value [4] of the same compound?
**A.** inactive

**Q.** And the “growth inhibition (GI)” value [5]?
**A.** Dose-dependent effect

**Q.** With c1cc2c[n+](c1)CCCCCCCCCCCCCc1ccc[n+](c1)CCCCCCCCCCCCC2 as the compound, how does the “inhibition zone (IZ)” value [1] read?
**A.** inactive

**Q.** What about the zone of inhibition at 10 µg/disc [2] of the same compound?
**A.** 8 mm

**Q.** What about the “inhibition zone (IZ)” value [4] of the same compound?
**A.** inactive

**Q.** What about the “growth inhibition (GI)” value [5] of the same compound?
**A.** Dose-dependent effect

**Q.** How did the zone of inhibition at 5 µg/disc [1] turn out when C1=C/CC[n+]2cccc(c2)CCCCCCCCCCCC[n+]2cccc(c2)CCCCCCCCCC/1 was run?
**A.** 10 mm

**Q.** And the zone of inhibition at 10 µg/disc [2]?
**A.** 17 mm

**Q.** What about the “inhibition zone (IZ)” value [4] of the same compound?
**A.** inactive

**Q.** What about the “growth inhibition (GI)” value [5] of the same compound?
**A.** Dose-dependent effect

**Q.** Which results are given for c1cc2c[n+](c1)CCCCCCCCCCCCc1ccc[n+](c1)CCCCCCCCCCCC2 [CYCLOSTELLETAMINES A]?
**A.** zone of inhibition at 5 µg/disc [1]: 9 mm; zone of inhibition at 10 µg/disc [2]: 14 mm; inhibition zone (IZ) [4]: inactive; growth inhibition (GI) [5]: Dose-dependent effect

**Q.** What does the source list for c1cc2c[n+](c1)CCCCCCCCCCCCCc1ccc[n+](c1)CCCCCCCCCCCC2 [CYCLOSTELLETAMINES B]?
**A.** inhibition zone (IZ) [1]: inactive; zone of inhibition at 10 µg/disc [2]: 8 mm; inhibition zone (IZ) [4]: inactive; growth inhibition (GI) [5]: Dose-dependent effect

**Q.** Which zone of inhibition at 5 µg/disc [1] does the source give for c1cc2c[n+](c1)CCCCCCCCCCCCCCc1ccc[n+](c1)CCCCCCCCCCCCC2 [CYCLOSTELLETAMINES E] here?
**A.** 7 mm

**Q.** And the zone of inhibition at 10 µg/disc [2]?
**A.** 12 mm

**Q.** What about the “inhibition zone (IZ)” value [4] of the same compound?
**A.** inactive

**Q.** And the “growth inhibition (GI)” value [5]?
**A.** Dose-dependent effect

**Q.** How did the zone of inhibition at 5 µg/disc [1] turn out when c1cc2c[n+](c1)CCCCCCCCCCCCCCc1ccc[n+](c1)CCCCCCCCCCCCCC2 [CYCLOSTELLETAMINES F] was run?
**A.** 8 mm

**Q.** What about the zone of inhibition at 10 µg/disc [2] of the same compound?
**A.** 12 mm

**Q.** What about the inhibition [6] of the same compound?
**A.** 38%

**Q.** And the “inhibition zone (IZ)” value [4]?
**A.** inactive

**Q.** And the “growth inhibition (GI)” value [5]?
**A.** Dose-dependent effect

**Q.** CN[C@@H]1[C@H](O[C@H]2[C@H](O[C@H]3[C@H](O)[C@@H](O)[C@H](N=C(N)N)[C@@H](O)[C@@H]3N=C(N)N)O[C@@H](C)[C@]2(O)C=O)O[C@@H](CO)[C@H](O)[C@H]1O [STREPTOMYCIN SULFATE] was tested. Which zone of inhibition at 5 µg/disc [1] did it give?
**A.** 35 mm

**Q.** And the zone of inhibition at 1 µg/disc ([4]; NBRC 3207, 48 h, read-out: IZ)?
**A.** 20 mm

From ChEMBL document CHEMBL4033737, “Anti-mycobacterial alkaloids, cyclic 3-alkyl pyridinium dimers, from the Indonesian marine sponge Haliclona sp” (2017)
